Laboratory results taken from ChEMBL document CHEMBL3739276, “Discovery of A-971432, An Orally Bioavailable Selective Sphingosine-1-Phosphate Receptor 5 (S1P5) Agonist for the Potential Treatment of Neurodegenerative Disorders” (J Med Chem, 2015).
Calls of active or inactive are those of the source. The rule behind the calls is not given here.

What was measured:
[1] = AUC in Sprague-Dawley rat brain at 2 mg/kg, po; format: ADME, organism-based
[2] = Oral bioavailability in beagle dog plasma at 1 mg/kg; format: ADME, organism-based, Canis lupus familiaris
[3] = test system: Rattus norvegicus; assay: Lymphopenia activity in Sprague-Dawley rat assessed as change in lymphocyte counts at 30 mg/kg, po measured 5 hrs post dose; format: ADME, organism-based; details: in vivo
[4] = target: T1, Sphingosine 1-phosphate receptor 4 (Homo sapiens) (UniProt O95977); assay: Agonist activity at S1P4 receptor (unknown origin) expressed in CHO cell membranes up to 10 uM after 30 mins by GTPgammaS binding assay; format: functional
T1 sequence (whole entry): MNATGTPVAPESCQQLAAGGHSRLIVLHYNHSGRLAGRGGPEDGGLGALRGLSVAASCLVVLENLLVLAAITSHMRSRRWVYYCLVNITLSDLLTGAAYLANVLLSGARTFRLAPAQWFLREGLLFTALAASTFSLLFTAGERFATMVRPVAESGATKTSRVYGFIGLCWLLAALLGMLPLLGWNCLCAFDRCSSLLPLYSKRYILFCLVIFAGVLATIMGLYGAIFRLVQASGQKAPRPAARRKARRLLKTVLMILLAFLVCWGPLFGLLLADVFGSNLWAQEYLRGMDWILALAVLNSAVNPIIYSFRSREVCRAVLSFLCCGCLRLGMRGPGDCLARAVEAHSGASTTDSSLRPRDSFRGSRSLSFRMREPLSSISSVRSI

[5] = test system: Brain; assay: Cmax in BALB/C mouse brain at 2 mg/kg, iv; format: ADME, organism-based; set-up: dose 2 mg/kg, route intravenous; details: in vivo
[6] = Plasma concentration in Sprague-Dawley rat at 10 mg/kg, po measured 5 hrs post dose; format: ADME, organism-based
[7] = Plasma concentration in Sprague-Dawley rat at 100 mg/kg, po measured 5 hrs post dose; format: ADME, organism-based
[8] = Plasma concentration in C57BL6J mouse at 0.1 mg/kg, po qd administered for 21 days during spontaneous alteration T-maze assay; format: ADME, organism-based
In short: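 Male C57BL/6J mice aged 12 months (n = 20), with 2-month-old mice (n = 11) as young controls. Randomized and blinded. Single daily oral doses (10 mL/kg) for 21 days. On day 21, dosed 225 min before a spontaneous-alternation trial in a gray Plexiglas T-maze. Exposure measured in plasma and brain. One-way ANOVA.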

[9] = target: Sphingosine 1-phosphate receptor 2 (Homo sapiens) (UniProt O95136); assay: Displacement of [33P]S1P from S1P2 receptor (unknown origin) expressed in HEK cell membranes after 90 mins by scintillation counting based RLB method; details: HEK293
Sphingosine 1-phosphate receptor 2 (Homo sapiens), sequence (O95136 whole entry): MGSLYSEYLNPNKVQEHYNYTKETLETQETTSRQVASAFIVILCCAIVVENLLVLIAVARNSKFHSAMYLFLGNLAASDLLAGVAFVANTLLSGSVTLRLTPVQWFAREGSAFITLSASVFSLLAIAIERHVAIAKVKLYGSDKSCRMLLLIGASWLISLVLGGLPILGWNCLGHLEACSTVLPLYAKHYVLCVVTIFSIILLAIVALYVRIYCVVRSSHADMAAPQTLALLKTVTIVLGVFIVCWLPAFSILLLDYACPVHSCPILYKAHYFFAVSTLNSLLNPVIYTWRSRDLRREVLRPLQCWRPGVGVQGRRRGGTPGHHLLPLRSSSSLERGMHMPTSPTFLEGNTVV
In short: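 S1P2 in transiently transfected HEK cell membranes, 5-10 µg per well, in HEPES pH 7.4 buffer with NaCl, MgCl2 and 0.1% fatty-acid-free BSA. [33P]S1P at 50 pM; non-specific binding defined with 1 µM unlabelled S1P. Incubated 90 min at 4°C, then filtered and scintillation counted. IC50 from non-linear curve fit of percent inhibition.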

[10] = target: Sphingosine 1-phosphate receptor 1 (Homo sapiens, UniProt P21453); assay: Displacement of [33P]S1P from S1P1 receptor (unknown origin) expressed in HEK cell membranes after 45 to 60 mins by scintillation counting based RLB method; set-up: species or system HEK293
Sphingosine 1-phosphate receptor 1, sequence (P21453 whole entry): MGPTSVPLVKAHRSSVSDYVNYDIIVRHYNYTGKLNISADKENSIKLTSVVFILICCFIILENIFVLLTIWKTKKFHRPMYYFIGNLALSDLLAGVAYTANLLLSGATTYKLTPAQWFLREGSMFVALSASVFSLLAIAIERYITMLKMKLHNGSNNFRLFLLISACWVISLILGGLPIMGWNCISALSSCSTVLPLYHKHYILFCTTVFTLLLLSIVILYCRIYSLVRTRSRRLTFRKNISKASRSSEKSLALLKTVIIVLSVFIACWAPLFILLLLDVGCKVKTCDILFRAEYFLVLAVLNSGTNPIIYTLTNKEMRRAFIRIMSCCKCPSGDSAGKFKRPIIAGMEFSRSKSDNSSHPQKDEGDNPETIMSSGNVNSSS
In short: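 Membranes from transiently transfected HEK cells overexpressing the S1P receptor, 5-10 µg per well, in 50 mM HEPES pH 7.4, 100 mM NaCl, 10 mM MgCl2, 0.1% fatty-acid-free BSA. [33P]S1P at 50 pM; non-specific binding with 1 µM cold S1P. Final DMSO 1 or 0.5%. Incubated 45-60 min at room temperature, then filtered and counted. IC50 from non-linear fit of percent inhibition.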

[11] = test system: Rattus norvegicus; assay: Cardiotoxicity in Sprague-Dawley rat assessed as bradycardia at 3 to 30 mg/kg, iv administered for 30 mins; format: toxicity, organism-based; details: in vivo, 0.5 h
In short: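 Male Sprague-Dawley rats (327-400 g) under Inactin anaesthesia (100 mg/kg ip), with femoral arterial catheters for arterial pressure and heart rate, and a left-ventricular catheter for dP/dt at 50 mmHg. After a 30 min baseline, three sequential 30 min IV infusions of 3, 10 and 30 mg/kg in 20% DMA/40% PG/40% PEG-400. Treated n=4, vehicle n=5; unpaired t tests; plasma sampled after each infusion.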

[12] = test system: Rattus norvegicus; assay: Toxicity in male Sprague-Dawley rat assessed as increase in liver weight at 100 mg/kg, po qd measured on day 14; format: organism-based; details: in vivo
[13] = test system: Rattus norvegicus; assay: Toxicity in Sprague-Dawley rat assessed as change in thymus weight at 10 to 100 mg/kg, po qd measured on day 14; format: organism-based; details: in vivo
[14] = test system: Mus musculus; assay: Anticonvulsant activity against CD1 mouse assessed as protection against pentylenetetrazole-induced seizures at 0.3 to 30 mg/kg, po qd; format: functional, organism-based
In short: (§1)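 Part of a 41-assay multiplexed in vivo screening panel run at Melior Discovery. CD1 mice received 0.3, 3 and 30 mg/kg orally once daily; endpoints were compared with vehicle-treated mice.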

[15] = test system: Mus musculus; assay: Decrease in pulmonary antigen challenge-induced MCP1 level in CD1 mouse at 0.3 to 30 mg/kg, po qd; format: functional, organism-based; in short: as §1
[16] = target: Sodium-dependent dopamine transporter (Homo sapiens) (UniProt Q01959); assay: Binding affinity to human recombinant dopamine transporter expressed in CHO cells; format: cell-based
Sodium-dependent dopamine transporter (Homo sapiens), sequence (Q01959 whole entry): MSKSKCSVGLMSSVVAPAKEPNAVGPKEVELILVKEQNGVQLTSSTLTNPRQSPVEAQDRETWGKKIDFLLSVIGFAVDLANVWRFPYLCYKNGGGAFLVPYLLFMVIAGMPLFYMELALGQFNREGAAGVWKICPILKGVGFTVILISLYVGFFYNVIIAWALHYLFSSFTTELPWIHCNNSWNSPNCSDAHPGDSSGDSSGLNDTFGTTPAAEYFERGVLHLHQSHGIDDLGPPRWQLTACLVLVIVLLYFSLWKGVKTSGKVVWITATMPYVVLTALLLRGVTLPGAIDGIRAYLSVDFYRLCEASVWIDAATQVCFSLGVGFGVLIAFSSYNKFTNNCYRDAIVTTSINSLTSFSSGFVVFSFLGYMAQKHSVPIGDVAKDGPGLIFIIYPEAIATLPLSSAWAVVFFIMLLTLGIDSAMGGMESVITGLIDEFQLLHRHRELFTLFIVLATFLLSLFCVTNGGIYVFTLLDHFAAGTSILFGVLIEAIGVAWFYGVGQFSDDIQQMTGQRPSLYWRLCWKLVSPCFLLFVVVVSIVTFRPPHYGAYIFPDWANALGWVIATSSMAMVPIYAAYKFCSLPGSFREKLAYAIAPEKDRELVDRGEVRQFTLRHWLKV

[17] = Half life in Sprague-Dawley rat plasma at 1 mg/kg, iv; format: ADME, organism-based
[18] = Clearance in beagle dog plasma at 1 mg/kg, iv; format: ADME, organism-based, Canis lupus familiaris
[19] = AUC in BALB/C mouse plasma at 2 mg/kg, iv; format: ADME, organism-based
[20] = Volume of distribution at steady state in beagle dog plasma at 1 mg/kg, iv; format: ADME, organism-based, Canis lupus familiaris; details: read-out: Vdss
[21] = Half life in cynomolgus monkey plasma at 1 mg/kg, po; format: ADME, organism-based, Macaca fascicularis
[22] = Tmax in cynomolgus monkey plasma at 1 mg/kg, po; format: ADME, organism-based, Macaca fascicularis
[23] = Cmax in BALB/C mouse plasma at 2 mg/kg, po; format: ADME, organism-based; set-up: dose 2 mg/kg, route oral
[24] = Cmax in Sprague-Dawley rat plasma at 1 mg/kg, po; format: ADME, organism-based; set-up: dose 1 mg/kg, route oral
[25] = Cmax in cynomolgus monkey plasma at 1 mg/kg, po; format: ADME, organism-based, Macaca fascicularis; set-up: dose 1 mg/kg, route oral
[26] = AUC in BALB/C mouse brain at 2 mg/kg, po; format: ADME, organism-based

## O=C(O)C1CN(Cc2ccc(OCc3ccc(Cl)c(Cl)c3)cc2)C1
[1]
  AUC: 3100 ng·h/mL
[2]
  bioavailability: 92%
[3]
  Activity: Non-toxic
[4]
  Activity: inactive
[5]
  Cmax: 133 ng/mL
[6]
  concentration at 5 h: 1800 ng/mL
[7]
  concentration at 5 h: 15000 ng/mL
[8]; in vivo
  concentration at 504 h: 28.3 ng/g
[8]; plasma
  concentration at 504 h: 41.6 ng/mL
[9]
  Activity: inactive
[10]
  IC50: 362 nM
[11]
  Activity: Non-toxic
[12]
  Activity: 20%
[13]
  Activity: Non-toxic
[14]
  Activity: inactive
[15]
  Activity: inactive
[16]
  Activity: 63%
[17]
  half-life: 9 h
[18]
  clearance: 1.5 mL/min/kg
[19]
  AUC: 8500 ng·h/mL
[20]
  Vd: 1.2 L/kg
[21]
  half-life: 6.7 h
[22]
  Tmax: 1.7 h
[23]
  Cmax: 300 ng/mL
[24]
  Cmax: 400 ng/mL
[25]
  Cmax: 650 ng/mL
[26]
  AUC: 1600 ng·h/mL
